Active and inactive are the calls of the source. No cut-off for these calls is given here.
Assays:
Gallus gallus = species: Gallus gallus; test: Antiangiogenic activity in chicken embryo chorioallantoic membrane model at 250 nmol/disc after 3 days; assay type: functional, tissue-based
[1] = Antiproliferative activity against bovine BAEC cells after 4 days by coulter counter method; assay type: functional, cell-based; settings: Bos taurus, 96 h
HeLa [2] = test: Antiproliferative activity against human HeLa cells after 4 days by coulter counter method; assay type: functional, cell-based; settings: 96 h
MAEC = test: Antimigratory activity against mouse MAEC cell migration after 5 hrs by wound closure assay; assay type: functional, cell-based
Outline: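 Confluent MAEC monolayers wounded with a 1.0-mm wide micropipette tip, then incubated in fresh medium with test compound. Wounds photographed after 5 h and width calculated from digital images. Mean ± SD of 2–4 independent experiments; Student t test, p < 0.05 significant.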

[3] = Antiproliferative activity against human HMEC1 cells after 7 days by coulter counter method; assay type: functional, cell-based; settings: HMEC-1, 168 h
MCF7 [4] = test: Cytotoxicity against human MCF7 cells at 100 uM after 3 days by coulter counter method; assay type: cell-based; settings: mcf7, 72 h
Outline: (§1)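 Cells seeded at 10,000 cells per cm2; after 16 h, fresh medium with test compound added. Cells trypsinized and counted with a Coulter counter on day 4 (BAEC, HeLa, MCF-7) or day 7 (HMEC-1). Cytotoxicity (cell death) was judged after 3 days in culture. HMEC-1 grown in EGM-2 with supplements and growth factors.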

[5] = Cytotoxicity against bovine BAEC cells at 100 uM after 3 days by coulter counter method; assay type: cell-based, Bos taurus; settings: cattle, 72 h; outline: as §1
[6] = Cytotoxicity against human HMEC1 cells at 100 uM after 3 days by coulter counter method; assay type: cell-based; settings: hmec-1, 72 h; outline: as §1
HeLa [7] = test: Cytotoxicity against human HeLa cells at 100 uM after 3 days by coulter counter method; assay type: cell-based; settings: 72 h; outline: as §1
MCF7 [8] = test: Antiproliferative activity against human MCF7 cells after 4 days by coulter counter method; assay type: functional, cell-based; settings: MCF7, 96 h

Row | Compound | inhibition (Gallus gallus) | IC50 [1] [µM] | IC50 (HeLa [2]) [µM] | also measured
1 | CN1CC(C)(COc2ccc(C(=N)N)cc2)Oc2ccc(N(CC(=O)O)Cc3ccc(F)c(F)c3)cc21 (stereo not given) | inactive |  |  | 
2 | CN1CC(C)(COc2ccc(C(=N)N)cc2)Oc2cc(N(Cc3ccc(F)cc3)C(=O)C(=O)O)ccc21 (stereo not given) | inactive |  |  | 
3 | CN1CC(C)(CO)Oc2cc(N(Cc3ccccc3)C(=O)C(=O)O)ccc21 (stereo not given) |  | > 100 | > 100 | 
4 | CN1CC(C)(COc2ccc(C(=N)N)cc2)Oc2cc(N(Cc3cc(F)cc(F)c3)C(=O)C(=O)O)ccc21 (stereo not given) | inactive |  |  | 
5 | CN1CC(C)(COc2ccc(C(=N)N)cc2)Oc2ccc(N(CC(=O)O)Cc3ccc(F)cc3)cc21 (stereo not given) | inactive |  |  | 
6 | N=C(N)c1ccc(OCC2COc3ccc(N(Cc4ccccc4)C(=O)C(=O)O)cc3O2)cc1 (stereo not given) | inactive | > 100 | > 100 | 
7 | CN1CC(C)(COc2ccc(C(=N)N)cc2)Oc2cc(N(CC(=O)O)Cc3cc(F)cc(F)c3)ccc21 (stereo not given) | inactive |  |  | 
8 | CN1CC(C)(COc2ccc(C(=N)N)cc2)Oc2ccc(N(CC(=O)O)Cc3cccc(F)c3)cc21 (stereo not given) | inactive |  |  | 
9 | CN1CC(C)(COc2ccc(C(=N)N)cc2)Oc2ccc(N(CC(=O)O)Cc3cc(F)cc(F)c3)cc21 (stereo not given) | inactive |  |  | 
10 | Cc1cc(C)c(/C=C2\C(=O)Nc3ccccc32)[nH]1 |  |  |  | inhibition (MAEC): Dose-dependent effect
11 | CCOC(=O)CN(Cc1cccc(F)c1)c1ccc2c(c1)N(C)CC(C)(COc1ccc(C#N)cc1)O2 (stereo not given) |  | > 100 | > 100 | IC50 [3]: > 100 µM; Activity (MCF7 [4]): Toxic; inhibition (MAEC): Dose-dependent effect; Activity [5]: Toxic; Activity [6]: Toxic; Activity (HeLa [7]): Toxic; IC50 (MCF7 [8]): > 100 µM
12 | CN1CC(C)(COc2ccc(C(=N)N)cc2)Oc2ccc(N(Cc3cccc(F)c3)C(=O)C(=O)O)cc21 (stereo not given) | inactive |  |  | 
13 | N=C(N)c1ccc(OCC2COc3cc(N(Cc4ccccc4)C(=O)C(=O)O)ccc3O2)cc1 (stereo not given) | inactive | > 100 | > 100 | 
14 | CCOC(=O)CN(Cc1ccc(F)cc1)c1ccc2c(c1)OC(C)(COc1ccc(C#N)cc1)CN2C (stereo not given) |  | 50 | > 100 | IC50 [3]: > 100 µM; Activity (MCF7 [4]): Toxic; Activity [5]: Toxic; Activity [6]: Toxic; Activity (HeLa [7]): Toxic; IC50 (MCF7 [8]): > 100 µM
15 | CCOC(=O)CN(Cc1cc(F)cc(F)c1)c1ccc2c(c1)N(C)CC(C)(COc1ccc(C#N)cc1)O2 (stereo not given) |  | > 100 | > 100 | IC50 [3]: > 100 µM; Activity (MCF7 [4]): Toxic; Activity [5]: Toxic; Activity [6]: Toxic; Activity (HeLa [7]): Toxic; IC50 (MCF7 [8]): > 100 µM
16 | CCOC(=O)CN(Cc1cc(F)cc(F)c1)c1ccc2c(c1)OC(C)(COc1ccc(C#N)cc1)CN2C (stereo not given) |  | 25 | > 100 | IC50 [3]: 49 µM; Activity (MCF7 [4]): Toxic; Activity [5]: Toxic; Activity [6]: Toxic; Activity (HeLa [7]): Toxic; IC50 (MCF7 [8]): 54 µM
17 | CN1CC(C)(COc2ccc(C(=N)N)cc2)Oc2cc(N(CC(=O)O)Cc3ccc(F)cc3)ccc21 (stereo not given) | inactive |  |  | 
18 | CN1CC(C)(COc2ccc(C(=N)N)cc2)Oc2cc(N(CC(=O)O)Cc3ccc(F)c(F)c3)ccc21 (stereo not given) | inactive |  |  | 
19 | CN1CC(C)(COc2ccc(C(=N)N)cc2)Oc2cc(N(CC(=O)O)Cc3cccc(F)c3)ccc21 (stereo not given) | inactive |  |  | 
20 | CN1CC(C)(COc2ccc(C(=N)N)cc2)Oc2cc(N(Cc3ccc(F)c(F)c3)C(=O)C(=O)O)ccc21 (stereo not given) | inactive |  |  | 
21 | CN1CC(C)(COc2ccc(C(=N)N)cc2)Oc2ccc(N(Cc3ccc(F)c(F)c3)C(=O)C(=O)O)cc21 (stereo not given) | inactive |  |  | 
22 | CN1CC(C)(COc2ccc(C(=N)N)cc2)Oc2ccc(N(Cc3ccc(F)cc3)C(=O)C(=O)O)cc21 (stereo not given) | inactive |  |  | 
23 | CN1CC(C)(COc2ccc(C(=N)N)cc2)Oc2cc(N(Cc3cccc(F)c3)C(=O)C(=O)O)ccc21 (stereo not given) | inactive |  |  | 
24 | CN1CC(C)(CO)Oc2cc(N(Cc3cc(F)cc(F)c3)C(=O)C(=O)O)ccc21 (stereo not given) |  | > 100 | > 100 | 
25 | CN1CC(C)(COc2ccc(C(=N)N)cc2)Oc2ccc(N(Cc3cc(F)cc(F)c3)C(=O)C(=O)O)cc21 (stereo not given) | inactive |  |  | 

Source: ChEMBL document CHEMBL2216753, “Novel 1,4-benzoxazine and 1,4-benzodioxine inhibitors of angiogenesis” (Eur J Med Chem, 2012)
